According to ChEMBL document CHEMBL4190199, “Antimalarial Activities of Alkyl Cyclohexenone Derivatives Isolated from the Leaves of Poupartia borbonica” (J Nat Prod, 2017):
≈ marks a conversion by molar mass, not a printed value.

Legend:
[1] = test system: Plasmodium falciparum; assay: Antiplasmodial activity against chloroquine-sensitive Plasmodium falciparum F32-Tanzania after 48 hrs by [3H]-hypoxanthine incorporation assay; assay type: functional, organism-based
[2] = test system: Plasmodium falciparum; assay: Antiplasmodial activity against asexual erythrocyte stage of chloroquine-resistant Plasmodium falciparum W2 infected in human red blood cells after 48 hrs by lactate dehydrogenase assay; assay type: functional, organism-based; settings: W2, 48 h
Outline: (§1)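 P. falciparum asexual blood stages in human A+ erythrocytes, RPMI 1640 with HEPES, NaHCO3, glutamine, glucose, hypoxanthine, gentamycin and 10% human A+ serum. Parasitemia 2%, hematocrit 1%. Eight 2-fold dilutions in triplicate, DMSO at most 1%. After 48 h, growth read by pLDH activity. Artemisinin positive control. IC50 read from graphs.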

[3] = test system: HeLa; assay: Cytotoxicity against human HeLa cells after 48 hrs by WST-1 assay; assay type: functional, cell-based
Outline: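 HeLa cells seeded at 6000 per well in medium containing test compounds and incubated 48 h. WST-1 then added for 30 min at 37 °C, absorbance read at 450 nm. Results expressed as percent of untreated control cells; IC50 taken from graphs.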

[4] = test system: Plasmodium falciparum; assay: Antiplasmodial activity against asexual erythrocyte stage of chloroquine-sensitive Plasmodium falciparum 3D7 infected in human red blood cells after 48 hrs by lactate dehydrogenase assay; assay type: functional, organism-based; settings: 3D7, 48 h; outline: as §1
[5] = Hemolytic activity in human RBC at 10 ug/ml after 1 hr relative to control; assay type: ADME, cell-based, Erythrocyte; settings: red blood cells, read-out: Activity
Outline: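 Human A+ erythrocytes, 10% (v/v) in PBS, incubated in triplicate with compounds at final 10 µg/mL (DMSO <1%) for 1 h at room temperature with agitation. Mixtures centrifuged 5 min at 2000 rpm, supernatant absorbance read at 550 nm. 1% (v/v) Triton X-100 served as 100% lysis and PBS as 0% lysis.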

[6] = Selectivity index, ratio of IC50 for human WI38 cells to IC50 for asexual erythrocyte stage of chloroquine-resistant Plasmodium falciparum W2 infected in human red blood cells; assay type: toxicity, cell-based; settings: read-out: Ratio IC50
[7] = Selectivity index, ratio of IC50 for human WI38 cells to IC50 for asexual erythrocyte stage of chloroquine-sensitive Plasmodium falciparum 3D7 infected in human red blood cells; assay type: toxicity, cell-based; settings: read-out: Ratio IC50
[8] = test system: WI-38; assay: Cytotoxicity against human WI38 cells after 48 hrs by WST-1 assay; assay type: cell-based; settings: WI-38, 48 h
[9] = organism: Danio rerio; assay: Toxicity in 48 hrs post fertilized zebra fish embryo assessed as cumulative mortality at 1 to 10 ug/ml replaced once daily for 3 days; assay type: organism-based; settings: zebrafish, in vivo, 72 h
Outline: (§2)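 Dechorionated zebrafish embryos, 25 per condition, duplicate geometric series. The first step spanned 10 to 0.001 µg/mL and the second was narrowed to 10 to 1 µg/mL. Compound was diluted from DMSO in fish medium, final DMSO at most 0.4%. Treatment was renewed daily for 3 days, with untreated and 0.4% DMSO controls. Embryos were observed daily until 72 hpf.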

[10] = organism: Danio rerio; assay: Toxicity in 72 hrs post fertilized zebra fish embryo assessed as death measured after third treatment dose replaced once daily for 3 days; assay type: organism-based; settings: zebrafish, in vivo; outline: as §2
[11] = organism: Danio rerio; assay: Toxicity in 24 to 72 hrs post fertilized zebra fish embryo assessed as bradycardia at 2 to 2.5 ug/ml replaced once daily for 3 days; assay type: organism-based; settings: zebrafish, in vivo; outline: as §2
[12] = test system: Plasmodium berghei; assay: Antimalarial activity against Plasmodium berghei NK173 infected in Swiss mouse assessed as inhibition of parasitemia at 15 mg/kg, ip qd administered 4 hrs post infection for 3 days measured on day 5 by Giemsa staining based microscopy relative to control; assay type: functional
Outline: (§3)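 Female Swiss mice (10 weeks, 25 ± 2 g), groups of five, infected ip with 2 × 10^7 P. berghei NK173 parasitized red cells. 15 mg/kg ip in 7% Tween 80/3% EtOH in sterile water, first dose 4 h post-infection (day 0), then once daily for 3 more days. Parasitemia read on Giemsa-stained tail-blood thin smears (≥500 erythrocytes). Inhibition calculated against vehicle controls at days 5 and 7.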

[13] = organism: Danio rerio; assay: Toxicity in 72 hrs post fertilized zebra fish embryo assessed as morphological changes at 1 ug/ml replaced once daily for 3 days; assay type: organism-based; settings: zebrafish, in vivo; outline: as §2
[14] = organism: Danio rerio; assay: Toxicity in 72 hrs post fertilized zebra fish embryo assessed as body axis deformation measured after third treatment dose replaced once daily for 3 days; assay type: organism-based; settings: zebrafish, in vivo; outline: as §2
[15] = organism: Danio rerio; assay: Toxicity in 24 to 72 hrs post fertilized zebra fish embryo assessed as death at 10 ug/ml measured within 1 day post dose; assay type: organism-based; settings: zebrafish, in vivo; outline: as §2
[16] = organism: Danio rerio; assay: Toxicity in 24 to 72 hrs post fertilized zebra fish embryo assessed as embryo disintegration at 3 to 10 ug/ml replaced once daily for 3 days; assay type: organism-based; settings: zebrafish, in vivo; outline: as §2
[17] = organism: Danio rerio; assay: Toxicity in 72 hrs post fertilized zebra fish embryo assessed as mortality at 1 ug/ml replaced once daily for 3 days; assay type: organism-based; settings: zebrafish, in vivo; outline: as §2
[18] = Toxicity in 48 hrs post fertilized zebra fish embryo assessed as embryo mortality at 2 ug/ml replaced once daily for 3 days; assay type: organism-based, Danio rerio; settings: zebrafish, in vivo; read-out: Activity; outline: as §2
[19] = organism: Danio rerio; assay: Toxicity in 72 hrs post fertilized zebra fish embryo assessed as cumulative mortality measured after third treatment dose replaced once daily for 3 days; assay type: organism-based; settings: zebrafish, in vivo; outline: as §2
[20] = organism: Danio rerio; assay: Toxicity in 24 to 72 hrs post fertilized zebra fish embryo assessed as percentage of bradycardia developed embryos at 2 to 2.5 ug/ml replaced once daily for 3 days measured each day until 72 hrs post fertilization; assay type: organism-based; settings: zebrafish, in vivo
Outline: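 Dechorionated zebrafish embryos, 25 per condition, exposed from 24 hpf. Compound in DMSO diluted in zebrafish medium (final DMSO at most 0.4%). Treatment replaced once daily for 3 days, with a narrowed 10–1 µg/mL range run in duplicate. Embryos observed daily to 72 hpf for mortality, disintegration, bradycardia and morphology. Untreated and 0.4% DMSO groups of 25 served as controls.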

[21] = test system: Mus musculus; assay: Toxicity in Swiss mouse assessed as mortality at 15 mg/kg, ip qd measured on day 7; assay type: organism-based; settings: in vivo
[22] = test system: Plasmodium berghei; assay: Antimalarial activity against Plasmodium berghei NK173 infected in Swiss mouse assessed as inhibition of parasitemia at 15 mg/kg, ip qd administered 4 hrs post infection for 3 days measured on day 7 by Giemsa staining based microscopy relative to control; assay type: functional; outline: as §3
[23] = organism: Danio rerio; assay: Toxicity in 24 to 72 hrs post fertilized zebra fish embryo assessed as death at 3 to 10 ug/ml measured within 1 day post dose; assay type: organism-based; settings: zebrafish, in vivo; outline: as §2
[24] = organism: Danio rerio; assay: Toxicity in 72 hrs post fertilized zebra fish embryo assessed as decrease in pericardial function measured after third treatment dose replaced once daily for 3 days; assay type: organism-based; settings: zebrafish, in vivo; outline: as §2

| Structure (SMILES) | IC50 [2] [µg/mL] | IC50 [3] [µg/mL] | IC50 [4] [nM] | hemolysis at 1 h, 10 ug/ml [5] [%] | selectivity ratio [6] | selectivity ratio [7] | IC50 [8] [µg/mL] | further results |
| --- | --- | --- | --- | --- | --- | --- | --- | --- |
| CCCCCC/C=C\CCCCCCCC(O)C[C@]1(O)C=C[C@@H](O)[C@@H](O)C1 (stereo partly drawn) | – | – | – | – | – | – | – | IC50 [1]: 86.4 µg/mL (≈ 226 µM) |
| CCCCCC/C=C\CCCCCCCC(=O)C[C@@]1(O)C=CC(=O)[C@@H](O)C1 | 0.48 to 1.27 (≈ 1.27 to 3.35 µM) | 1.31 to 3.45 (≈ 3.46 to 9.11 µM) | 430 to 1130 | < 1 | 2.1 | 2.34 | 1.01 to 2.66 (≈ 2.67 to 7.03 µM) | – |
| CCCCCCCCCCCCCCC[C@@H]1C[C@@]2(O)CC(=O)C=C[C@@]2(O)O1 | 0.37 to 0.97 (≈ 0.972 to 2.55 µM) | 1.44 to 3.77 (≈ 3.78 to 9.91 µM) | 690 to 1810 | < 1 | 2.81 | 1.51 | 1.04 to 2.73 (≈ 2.73 to 7.17 µM) | – |
| CCCCCC/C=C\CCCCCCC[C@@H]1C[C@@]2(O)CC(=O)C=C[C@@]2(O)O1 | 0.21 to 0.55 (≈ 0.555 to 1.45 µM) | 0.8 to 2.1 (≈ 2.11 to 5.55 µM) | 340 to 900 | < 1 | 2.86 | 1.76 | 0.6 to 1.58 (≈ 1.58 to 4.17 µM) | Activity [9]: Toxic; Activity [10]: Toxic; Activity [11]: Toxic; inhibition in vivo at 15 mg/kg [12]: 59.1%; Activity [13]: Non-Toxic; Activity [14]: Toxic; Activity [15]: Toxic; Activity [16]: Toxic; Activity [17]: Non-Toxic; mortality at 72 h, 2 ug/ml [18]: 60%; Activity [19]: Toxic; Activity [20]: 5%; Activity [21]: Toxic; inhibition in vivo at 15 mg/kg [22]: 69.5%; Activity [23]: Toxic; Activity [24]: Toxic |
| C[C@@H]1CC[C@H]2[C@@H](C)C(=O)O[C@@H]3O[C@@]4(C)CC[C@@H]1[C@]32OO4 [ARTEMISININ] | 0.01 to 0.035 (≈ 0.0354 to 0.124 µM) | – | 4 to 14 | – | – | – | – | – |
| CC[C@@]1(O)C(=O)OCc2c1cc1n(c2=O)Cc2cc3ccccc3nc2-1 [CAMPTOTHECIN] | – | 0.08 to 0.23 (≈ 0.23 to 0.66 µM) | – | – | – | – | 0.03 to 0.086 (≈ 0.0861 to 0.247 µM) | – |
| O=c1c(O)c(-c2ccc(O)c(O)c2)oc2cc(O)cc(O)c12 [QUERCETIN] | – | – | 17500 | – | – | – | – | – |
